Measurements gathered from unrelated publications.
Each line is one published result; the experiments were not run side by side.
SPHK1: Sphingosine kinase 1 (SPHK1, Homo sapiens, UniProt Q9NYA1)
PDE5A: cGMP-specific 3',5'-cyclic phosphodiesterase (PDE5A, Homo sapiens, UniProt O76074)
EHMT1: Histone-lysine N-methyltransferase EHMT1 (EHMT1, Homo sapiens, UniProt Q9H9B1)
CNR1: Cannabinoid receptor 1 (CNR1, Homo sapiens, UniProt P21554)
ADORA2A: Adenosine receptor A2a (ADORA2A, Homo sapiens, UniProt P29274)
PARP1: Poly [ADP-ribose] polymerase 1 (PARP1, Homo sapiens, UniProt P09874)
EDNRA: Endothelin-1 receptor (EDNRA, Homo sapiens, UniProt P25101)
OPRK1: Kappa-type opioid receptor (OPRK1, Homo sapiens, UniProt P41145)
HRH4: Histamine H4 receptor (HRH4, Homo sapiens, UniProt Q9H3N8)

| SMILES | target | effect on | mode | method | concentration | notes | inhibition |
| --- | --- | --- | --- | --- | --- | --- | --- |
| CC(C)(C)c1ccc(CCc2ccc(-c3noc([C@@H]4CCCN4C(=N)N)n3)cc2C(F)(F)F)cc1 | SPHK1 | enzyme activity | inhibitor | radiometric | 1 µM |  | 17% |
| CCN1C(=O)[C@H]2Cc3c([nH]c4ccccc34)[C@@H](c3cccnc3)N2C1=O | PDE5A | enzyme activity | inhibitor | FP | 50 µM |  | 102% |
| CN(C)c1ccc(C(=C2C=CC(=[N+](C)C)C=C2)c2ccc(N(C)C)cc2)cc1 | EHMT1 | cell-free assay |  |  | 10 µM |  | 62% |
| Ic1cccc2cnccc12 | CNR1 | ligand displacement |  | radioligand | 10 µM |  | 3% |
| O=C(CN1CCNCC1)Nc1ccc2oc(-c3ccco3)nc2c1 | ADORA2A | ligand displacement |  | radioligand | 10 µM | cell membranes | 8% |
| COc1cc(OC)c2c(=O)[nH]c(-c3c[nH]c4ncccc34)nc2c1 | PARP1 | enzyme activity | inhibitor | ELISA | 10 µM |  | 31% |
| O=C(CSc1nc2nccnc2c(=O)n1CCc1ccccc1)Nc1nccs1 | SPHK1 | enzyme activity | inhibitor |  | 10 µM |  | 8% |
| [H]/N=C(/N)N1CCC[C@H]1c1nc(-c2ccc(OCCC=CCCC)c(C(F)(F)F)c2)no1 | SPHK1 | enzyme activity | inhibitor | radiometric | 1 µM |  | 11% |
| c1ccc(N2CCN(CCCc3ccc4oc(-c5ccco5)nc4c3)CC2)cc1 | ADORA2A | ligand displacement |  | radioligand | 10 µM | cell membranes | 28% |
| O=C(O[C@@H]1Cc2c(O)cc(O)cc2O[C@@H]1c1cc(O)c(O)c(O)c1-c1c([C@H]2Oc3cc(O)cc(O)c3C[C@H]2O)cc(O)c(O)c1O)c1cc(O)c(O)c(O)c1 | EHMT1 | cell-free assay |  |  | 10 µM |  | -3% |
| COc1ccc(-c2nc3cc(CN4CCCCC4)ccc3o2)cc1OC | ADORA2A | ligand displacement |  | radioligand | 10 µM | cell membranes | 18% |
| [H]/N=C(\N)N1CCC[C@H]1c1nc(-c2ccc(OCCC=Cc3ccc(C(F)(F)F)cc3)c(C(F)(F)F)c2)no1 | SPHK1 | enzyme activity | inhibitor | radiometric | 1 µM |  | 5% |
| COc1ccc(F)cc1C(=O)NCc1ccc(-c2nn([C@@H](C)C(F)(F)F)c(N)c2C(N)=O)cc1 | Mitogen-activated protein kinase kinase kinase 3 (MAP3K3, Homo sapiens, UniProt Q99759) | target engagement in cells | inhibitor | chemoproteomics | 0.1 µM |  | 26.3% |
| CS(=O)(=O)Nc1cccc(-c2csc(NC(=O)CSc3nc4nccnc4c(=O)n3CCc3ccccc3)n2)c1 | SPHK1 | enzyme activity | inhibitor |  | 10 µM |  | 9% |
| O=C1C=CC(=O)c2c(O)cccc21 | EHMT1 | cell-free assay |  |  | 10 µM |  | -1% |
| COc1ccc(-c2nc3cc(CCN4CCCCC4)ccc3o2)cc1OC | ADORA2A | ligand displacement |  | radioligand | 10 µM | cell membranes | 10% |
| CC(C)(C)N1C(=O)[C@@H]2Cc3c([nH]c4ccccc34)[C@H](c3cccnc3)N2C1=O | PDE5A | enzyme activity | inhibitor | FP | 50 µM |  | 45% |
| N=C(N)N1CCC[C@H]1c1nc(-c2ccc(CCC3CCCCC3)c(C(F)(F)F)c2)no1 | SPHK1 | enzyme activity | inhibitor | radiometric | 1 µM |  | 15% |
| O=C(CSc1nc2nccnc2c(=O)n1CCc1ccccc1)Nc1ccccc1 | Phosphatidylinositol 4-phosphate 3-kinase C2 domain-containing subunit beta (PIK3C2B, Homo sapiens, UniProt O00750) | enzyme activity | inhibitor |  | 10 µM |  | 72% |
| O=C1N=C(N2CCCCN2)S/C1=C\c1ccc(F)cc1O | EDNRA | ligand displacement |  | radioligand | 10 µM |  | < 10% |
| COC(=O)[C@@H]1Cc2c([nH]c3ccccc23)[C@H](c2cccnc2)N1 | PDE5A | enzyme activity | inhibitor | FP | 50 µM |  | 72% |
| C=CCN1C(=O)[C@H]2Cc3c([nH]c4ccccc34)[C@@H](c3ccc(Br)s3)N2C1=O | PDE5A | enzyme activity | inhibitor | FP | 10 µM |  | 96% |
| N=C(N)N1CCC[C@H]1c1nc(-c2ccc(CCc3ccc(C(F)(F)F)cc3)c(C(F)(F)F)c2)no1 | SPHK1 | enzyme activity | inhibitor | radiometric | 1 µM |  | 12% |

| SMILES | target | effect on | mode | method | concentration | notes | inhibition |
| --- | --- | --- | --- | --- | --- | --- | --- |
| O=c1oc2c(O)c(O)cc3c(=O)oc4c(O)c(O)cc1c4c23 | EHMT1 | cell-free assay |  |  | 10 µM |  | 6% |
| O=C(c1ccc(Cl)cc1)N(Cc1ccccc1)C1CCCCC1 | EDNRA | cell-free assay |  |  | 10 µM |  | 1.4% |
| O=C(Nc1ccc(S(=O)(=O)N2CCC(Cl)CC2)cc1)c1ccc([N+](=O)[O-])o1 | OPRK1 | cell-free assay |  |  | 10 µM |  | 7% |
| O=C1NCCCc2c(O)cccc21 | PARP1 | enzyme activity | inhibitor |  | 10 µM |  | 43% |
| N#Cc1cc(Cn2c(N3CCCC3)nc3ccccc32)ccc1F | HRH4 | ligand displacement |  |  | 10 µM |  | -16% |
| Oc1ccc(N2CCN(Cc3ccc4oc(-c5ccco5)nc4c3)CC2)cc1 | ADORA2A | ligand displacement |  | radioligand | 10 µM | cell membranes | 11% |
| COc1cc(NC(C)CCCN)c2ncccc2c1 (stereo not shown) | EHMT1 | cell-free assay |  |  | 10 µM |  | 7% |
| COC(=O)[C@H]1Cc2c([nH]c3ccccc23)[C@H](c2ccc(OC)c(OC)c2)N1C(=O)CCl | PDE5A | enzyme activity | inhibitor | FP | 50 µM |  | 75% |
| CCCNc1nc2ccccc2n1Cc1ccc(Cl)cc1 | HRH4 | ligand displacement |  |  | 10 µM |  | -8.89% |
| N=C(N)N1CCC[C@H]1c1nc(-c2ccc(CCC3CC3)c(C(F)(F)F)c2)no1 | SPHK1 | enzyme activity | inhibitor | radiometric | 1 µM |  | 14% |
| CN(C)C1CCN(CC#Cc2nn(C3CCCC3)c3nc(NCc4ccccc4)ncc23)C1 (stereo not shown) | Aurora kinase B (AURKB, Homo sapiens, UniProt Q96GD4) | enzyme activity | inhibitor | FRET | 10 µM |  | 51% |
| O=C(NCCNC(=O)c1n[nH]c(=O)c2ccccc12)c1cccc(CN2C(=O)CNC2=O)c1 | PARP1 | enzyme activity | inhibitor |  | 0.5 µM |  | ~50% |
| O=C(c1ccc(F)cc1)N(Cc1ccccc1)C1CCCCC1 | Sigma non-opioid intracellular receptor 1 (SIGMAR1, Homo sapiens, UniProt Q99720) | cell-free assay |  |  | 10 µM |  | 9% |
| [H]/N=C(\N)N1CCC[C@H]1c1nc(-c2ccc(OCC=Cc3ccc(C(F)(F)F)cc3)c(C(F)(F)F)c2)no1 | SPHK1 | enzyme activity | inhibitor | radiometric | 1 µM |  | 20% |
| O=c1c(O)cccc2c([C@H]3Oc4cc(O)cc(O)c4C[C@H]3O)cc(O)c(O)c12 | EHMT1 | cell-free assay |  |  | 10 µM |  | 5% |
| COc1ccc([C@@H]2c3[nH]c4ccccc4c3C[C@@H]3C(=O)N(C(C)(C)C)C(=O)N23)cc1OC | PDE5A | enzyme activity | inhibitor | FP | 50 µM |  | 54% |
| Oc1cccc(Nc2nc(-c3ccc(F)cc3F)cs2)c1 | CNR1 | cell-free assay |  |  | 10 µM |  | 5.9% |
| CN1CCN(CCCOc2ccc(=O)n(-c3ccc(Cl)c(Cl)c3)n2)CC1 | Sodium channel protein type 9 subunit alpha (SCN9A, Homo sapiens, UniProt Q15858) | ligand displacement |  |  | 1 µM |  | 20.5% |
| COc1cc(NC(C)=O)c(Cl)cc1C(=O)Nc1nccs1 | EDNRA | cell-free assay |  |  | 10 µM |  | -1.4% |
| CCN(CC)c1ccc(C2Nc3ccc(C(=O)c4ccccc4)cc3NC3=C2C(=O)CC(C)(C)C3)cc1 (stereo not shown) | OPRK1 | ligand displacement |  | radioligand | 10 µM |  | 10% |
| O=C1NCCCc2ccc(F)cc21 | PARP1 | enzyme activity | inhibitor |  | 10 µM |  | 15% |
| CN(C)c1ccc2nc3ccc(=[N+](C)C)cc-3sc2c1 | EHMT1 | cell-free assay |  |  | 10 µM |  | 30% |
| CCN1C(=O)[C@@H]2Cc3c([nH]c4ccccc34)[C@@H](c3ccc(OC)c(OC)c3)N2C1=O | PDE5A | enzyme activity | inhibitor | FP | 50 µM |  | 75% |
